Results published in ChEMBL document CHEMBL1123876, “Effect of reductive alkylation of lysine in positions 6 and/or 8 on the histamine-releasing activity of luteinizing hormone-releasing hormone antagonists” (1987).
≈ marks a conversion by molar mass, not a printed value. *1 amine or outer side, *2 acyl side, *3 side chain or, on linkers, in order; H or OH if unused. Where a SMILES comes first, the peptide text is derived from it. [ ]: non-standard residue; d: D form. X1 = O=C([C@@H](CCCCNC1CCCC1)N[*:1])[*:2]; X2 = O=C([C@H](CCCCNC1CCCC1)N[*:1])[*:2]; d2Nal = N[C@H](Cc1ccc2ccccc2c1)C(=O)O

Columns and labels:
Format in all cases: functional
[1] = organism: Rattus norvegicus; assay: Antiovulatory activity in rat was expressed as percentage of (9) rats blocked at 3 ug/mL
Procedure, shortened: (§1)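 Standard antiovulatory assay in Sprague-Dawley rats; analogue given in a 40% propane-1,2-diol/0.9% saline vehicle.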

[2] = organism: Rattus norvegicus; assay: In vitro histamine releasing activity in rat peritoneal cells; conditions: read-out: ED50 (the source's name)
Procedure, shortened: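 Peritoneal cells from male Sprague-Dawley rats exposed in vitro to each analogue in a standard histamine-release assay. ED50 for histamine release is reported in μg/mL as mean ± standard error.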

[3] = organism: Rattus norvegicus; assay: Antiovulatory activity in rat was expressed as percentage of (8) rats blocked at 3 ug/mL; procedure, shortened: as §1
[4] = organism: Rattus norvegicus; assay: Antiovulatory activity in rat was expressed as percentage of (10) rats blocked at 3 ug/mL; design: unit: %; procedure, shortened: as §1
[5] = organism: Rattus norvegicus; assay: Antiovulatory activity in rat was expressed as percentage of (9) rats blocked at 6 ug/mL; procedure, shortened: as §1
[6] = organism: Rattus norvegicus; assay: Antiovulatory activity in rat was expressed as percentage of rats blocked at 1 ug/mL (number of rats); procedure, shortened: as §1

SMILES | EC50 [2] | Antiovulatory activity [1] | Antiovulatory activity [3] | Antiovulatory activity [4] | Antiovulatory activity [5] | Antiovulatory activity [6]
CC(=O)N[C@H](Cc1ccc2ccccc2c1)C(=O)N[C@H](Cc1ccccc1)C(=O)N[C@H](Cc1ccccc1)C(=O)N[C@@H](CO)C(=O)N[C@@H](Cc1ccc(O)cc1)C(=O)N[C@H](CCCCNC1CCCCC1)C(=O)N[C@@H](Cc1ccccc1)C(=O)N[C@@H](CCCCNC1CCCCC1)C(=O)N1CCC[C@H]1C(=O)N[C@H](C)C(N)=O | 5.86 µg/mL (≈ 3.81 µM) |  |  | 38 |  | 
CCCC(CCC)NCCCC[C@H](NC(=O)[C@H](Cc1ccccc1)NC(=O)[C@@H](CCCCNC(CCC)CCC)NC(=O)[C@H](Cc1ccc(O)cc1)NC(=O)[C@H](CO)NC(=O)[C@@H](Cc1ccccc1)NC(=O)[C@@H](Cc1ccccc1)NC(=O)[C@@H](Cc1ccc2ccccc2c1)NC(C)=O)C(=O)N1CCC[C@H]1C(=O)N[C@H](C)C(N)=O | 21.9 µg/mL (≈ 14 µM) |  |  | 0 | 56 | 
CCCCC(CCCC)NCCCC[C@H](NC(=O)[C@H](Cc1ccccc1)NC(=O)[C@@H](CCCCNC(CCCC)CCCC)NC(=O)[C@H](Cc1ccc(O)cc1)NC(=O)[C@H](CO)NC(=O)[C@@H](Cc1ccccc1)NC(=O)[C@@H](Cc1ccccc1)NC(=O)[C@@H](Cc1ccc2ccccc2c1)NC(C)=O)C(=O)N1CCC[C@H]1C(=O)N[C@H](C)C(N)=O | > 300 µg/mL |  |  |  | 0 | 
CC(=O)N[C@H](Cc1ccc2ccccc2c1)C(=O)N[C@H](Cc1ccccc1)C(=O)N[C@H](Cc1ccccc1)C(=O)N[C@@H](CO)C(=O)N[C@@H](Cc1ccc(O)cc1)C(=O)N[C@H](CCCCNC1CCCC1)C(=O)N[C@@H](Cc1ccccc1)C(=O)N[C@@H](CCCCNC1CCCC1)C(=O)N1CCC[C@H]1C(=O)N[C@H](C)C(N)=O (Ac-[d2Nal][dF][dF]SY[X1]F[X2]P[dA]-NH2) | 6.1 µg/mL (≈ 4.04 µM) |  |  | 70 |  | 

Continued, in another order:

EC50 [2] | SMILES | Antiovulatory activity [1] | Antiovulatory activity [3] | Antiovulatory activity [4] | Antiovulatory activity [5] | Antiovulatory activity [6]
6.48 µg/mL (≈ 4.45 µM) | CC(=O)N[C@H](Cc1ccc2ccccc2c1)C(=O)N[C@H](Cc1ccccc1)C(=O)N[C@H](Cc1ccccc1)C(=O)N[C@@H](CO)C(=O)N[C@@H](Cc1ccc(O)cc1)C(=O)N[C@H](CCCCNC(C)C)C(=O)N[C@@H](Cc1ccccc1)C(=O)N[C@@H](CCCCNC(C)C)C(=O)N1CCC[C@H]1C(=O)N[C@H](C)C(N)=O | 89 |  |  |  | 
4.6 µg/mL (≈ 3.07 µM) | CCCC(CCC)NCCCC[C@H](NC(=O)[C@H](Cc1ccccc1)NC(=O)[C@@H](CCCN=C(N)N)NC(=O)[C@H](Cc1ccc(O)cc1)NC(=O)[C@H](CO)NC(=O)[C@@H](Cc1ccccc1)NC(=O)[C@@H](Cc1ccccc1)NC(=O)[C@@H](Cc1ccc2ccccc2c1)NC(C)=O)C(=O)N1CCC[C@H]1C(=O)N[C@H](C)C(=O)O |  | 0 |  |  | 
33 µg/mL (≈ 21.9 µM) | CC(=O)N[C@H](Cc1ccc2ccccc2c1)C(=O)N[C@H](Cc1ccccc1)C(=O)N[C@H](Cc1ccccc1)C(=O)N[C@@H](CO)C(=O)N[C@@H](Cc1ccc(O)cc1)C(=O)N[C@H](CCCN=C(N)N)C(=O)N[C@@H](Cc1ccccc1)C(=O)N[C@@H](CCCCNCc1ccc(C)cc1)C(=O)N1CCC[C@H]1C(=O)N[C@H](C)C(=O)O |  |  | 10 |  | 
4.68 µg/mL (≈ 3.18 µM) | CC(=O)N[C@H](Cc1ccc2ccccc2c1)C(=O)N[C@H](Cc1ccccc1)C(=O)N[C@H](Cc1ccccc1)C(=O)N[C@@H](CO)C(=O)N[C@@H](Cc1ccc(O)cc1)C(=O)N[C@H](CCCN=C(N)N)C(=O)N[C@@H](Cc1ccccc1)C(=O)N[C@@H](CCCCNCC(C)(C)C)C(=O)N1CCC[C@H]1C(=O)N[C@H](C)C(=O)O | 89 |  |  |  | 50
4.73 µg/mL (≈ 3.08 µM) | CC(=O)N[C@H](Cc1ccc2ccccc2c1)C(=O)N[C@H](Cc1ccccc1)C(=O)N[C@H](Cc1ccccc1)C(=O)N[C@@H](CO)C(=O)N[C@@H](Cc1ccc(O)cc1)C(=O)N[C@H](CCCN=C(N)N)C(=O)N[C@@H](Cc1ccccc1)C(=O)N[C@@H](CCCCNCc1c(C)cc(C)cc1C)C(=O)N1CCC[C@H]1C(=O)N[C@H](C)C(=O)O |  |  | 10 |  | 
